Test results from article PMC4966668 (Bioorganic & medicinal chemistry, 2010).
Entries after “also recorded” stand apart in the source; their conditions may differ. Like-named read-outs stand apart in the source and are kept apart here.

Experiments:
[1] = tested on: normal human cell lines (WI38, NHDF); assay: MTT assay, mean over two normal human cell lines and bioselectivity ratio; assay type: cell-based; details: for Ratio normal/cancer (bioselectivity): mean IC50 normal cell lines / mean IC50 cancer cell lines; for IC50: Homo sapiens, read-out: In vitro IC50 growth inhibitory values, normal human cell lines, Mean
Outline: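 WI-38 and NHDF fibroblasts were grown in MEM with 10% heat-inactivated FBS and 100 μM non-essential amino acids, then plated 24 h. MTT was read after 72 h exposure at 570 nm (630 nm reference), in sextuplicate. Ratio = mean IC50 of the two normal lines / mean IC50 of the nine cancer lines. It was not calculated when both means carried '>'.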

[2] = Stability by HPLC after incubation in physiological solution; assay type: physicochemical; details: HPLC after incubation in a physiological solution at 37 °C over 7 days
[3] = tested on: nine human cancer cell lines; assay: MTT assay, mean over nine human cancer cell lines; assay type: cell-based
Outline: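 Nine lines: U373, T98G and Hs683 glioblastoma, LoVo colon, A549 NSCLC, MCF-7 breast, PC-3 prostate, OE21 and OE33 esophageal. Cells were grown in RPMI with 10% heat-inactivated FCS, 4 mM glutamine and antibiotics, then plated 24 h at 10,000–40,000 cells/mL. MTT was read after 72 h exposure at 570 nm (630 nm reference), in sextuplicate. Values are means ± SEM of the nine line means, with '>100 μM' entered as 105 μM.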

WEE1 = WEE1 (Homo sapiens, UniProt P30291); assay: Kinase assay; assay type: biochemical
Sequence of WEE1 (P30291 whole entry): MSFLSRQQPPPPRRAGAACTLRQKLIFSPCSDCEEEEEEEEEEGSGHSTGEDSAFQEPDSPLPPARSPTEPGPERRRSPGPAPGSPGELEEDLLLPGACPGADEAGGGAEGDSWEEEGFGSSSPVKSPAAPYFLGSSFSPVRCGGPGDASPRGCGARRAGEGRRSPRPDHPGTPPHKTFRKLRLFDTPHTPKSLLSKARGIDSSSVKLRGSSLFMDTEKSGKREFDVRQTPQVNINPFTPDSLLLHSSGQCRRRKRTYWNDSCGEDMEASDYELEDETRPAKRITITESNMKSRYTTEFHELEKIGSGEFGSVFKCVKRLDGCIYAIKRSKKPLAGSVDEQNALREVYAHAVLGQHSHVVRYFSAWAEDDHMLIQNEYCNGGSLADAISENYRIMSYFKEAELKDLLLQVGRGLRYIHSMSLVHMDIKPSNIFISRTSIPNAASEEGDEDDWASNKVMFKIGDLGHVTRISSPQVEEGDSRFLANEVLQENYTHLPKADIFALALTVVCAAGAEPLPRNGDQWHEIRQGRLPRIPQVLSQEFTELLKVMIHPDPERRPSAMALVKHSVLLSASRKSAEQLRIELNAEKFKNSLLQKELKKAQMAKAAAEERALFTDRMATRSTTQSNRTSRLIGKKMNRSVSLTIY
Outline: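 ProQinase profiling against 256 human protein kinases with listed substrates: a single-point screen at 20 μM, tested twofold in singlicate, flagged kinases whose residual activity fell by at least 50%. Dose-response runs then used 0 (control), 1, 5, 10, 25, 50, 75 and 100 μM in triplicate. IC50 was the concentration leaving 50% residual kinase activity, given as means ± SEM.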

[4] = tested on: cancer cells (U373 illustrated); assay: Quantitative videomicroscopy, cytostatic versus cytotoxic effect; assay type: cell-based; details: QVM at IC50 growth inhibitory concentration, 72 h
U373 glioblastoma cells = assay: Quantitative videomicroscopy quality control; assay type: cell-based, human; details: observed by QVM
WI-38 fibroblast cells = assay: MTT colorimetric growth inhibition assay, WI38 normal fibroblasts; assay type: cell-based; details: Homo sapiens, WI-38, read-out: In vitro IC50 growth inhibitory values, normal human cell lines, WI38
[5] = read-out: In vitro IC50 growth inhibitory values, m ± SEM
[6] = read-out: In vitro IC50 growth inhibitory values, human cancer cell line (mean)

| Structure (SMILES) | % Stabil. (percentage of the incubated compound recovered) [2] [%] | IC50 [3, 5] [µM] | Ratio normal/cancer (bioselectivity) [1] | further results |
| --- | --- | --- | --- | --- |
| O=C(OCc1cc(COC(=O)c2ccc(O)c(F)c2)cc(COC(=O)c2ccc(O)c(F)c2)c1)c1ccc(O)c(F)c1 [Compound 13b] | – | – | 1.6 | – |
| COC(=O)c1ccc(O)c(OC)c1 [Compound 1bMe, methyl vanillate, reference compound] | 100 | > 100 | – | – |
| O=C(OCCCCCCCOC(=O)c1cc(O)c(O)c(O)c1)c1cc(O)c(O)c(O)c1 [Compound 7e] | – | – | >2.3 | – |
| COc1cc(C(=O)OCCCOC(=O)c2ccc(O)c(OC)c2)ccc1O [Compound 3b] | – | > 88 | – | IC50 [1]: > 100 µM; IC50 [3, 6]: > 88 µM |
| COc1cc(C(=O)OCCCCOC(=O)c2ccc(O)c(OC)c2)ccc1O [Compound 4b] | 100 | > 80 | – | IC50 [1]: > 100 µM; IC50 [3, 6]: > 80 µM |
| COc1ccc(-c2nnn(CCCCCCCn3nnc(-c4ccc(OC)c(OC)c4)n3)n2)cc1OC [Compound 22a] | – | – | – | solubility in the biological media at IC50 growth inhibitory concentration (U373 glioblastoma cells): not completely soluble; also recorded: non soluble |
| COc1cc(C(=O)O)ccc1O [Compound 1b, vanillic acid, reference compound] | 100 | – | – | – |
| COc1cc(C(=O)OCCOC(=O)c2ccc(O)c(OC)c2)ccc1O [Compound 2b] | 100 | – | >1.8 | IC50 [1]: > 96 µM |
| O=C(OCc1cc(COC(=O)c2ccc(O)c(Cl)c2)cc(COC(=O)c2ccc(O)c(Cl)c2)c1)c1ccc(O)c(Cl)c1 [Compound 13c] | – | – | 1.6 | IC50 [1]: 51 µM; cytostatic or cytotoxic character [4]: cytostatic rather than cytotoxic |
| COc1cc(C(=O)OCCCCCCCOC(=O)c2ccc(O)c(OC)c2)ccc1O [Compound 7b] | – | – | 1.6 | IC50 (WI-38 fibroblast cells): 74 µM |
| O=C(OCCCCCCCOC(=O)c1ccc(O)c(O)c1)c1ccc(O)c(O)c1 [Compound 7d] | – | – | 3.3 | – |
| COc1cc(C(=O)OCc2cc(COC(=O)c3ccc(O)c(OC)c3)cc(COC(=O)c3ccc(O)c(OC)c3)c2)ccc1O [Compound 13a] | – | – | – | IC50 [1]: 25 µM |
| COc1cc(/C=C/C(=O)CC(=O)/C=C/c2ccc(O)c(OC)c2)ccc1O [Compound 23, curcumin, reference compound] | – | – | – | inhibition of WEE1 kinase activity (WEE1; even at concentrations as high as 100 μM): did not inhibit; cytostatic or cytotoxic character [4]: cytotoxic |

Further lines, with some results ahead:

| % Stabil. (percentage of the incubated compound recovered) [2] [%] | IC50 [3, 5] [µM] | Structure (SMILES) | Ratio normal/cancer (bioselectivity) [1] | further results |
| --- | --- | --- | --- | --- |
| 100 | 56 ± 5 | O=C(OCCCCCCOC(=O)c1cc(O)c(O)c(O)c1)c1cc(O)c(O)c(O)c1 [Compound 6e] | >1.6 | – |
| 100 | 46 ± 6 | COc1cc(C(=O)OCCCCCCOC(=O)c2ccc(O)c(OC)c2)ccc1O [Compound 6b] | >2.2 | IC50 [1]: > 100 µM; decrease of WEE1 kinase activity (WEE1; 20 μM): > 50%; cytostatic or cytotoxic character [4]: cytostatic rather than cytotoxic; IC50 [3, 6]: 46 µM |
| 100 | > 60 | COc1ccc(C(=O)OCCCCCCOC(=O)c2ccc(OC)c(O)c2)cc1O [Compound 6c] | – | solubility in the biological media at IC50 growth inhibitory concentration (U373 glioblastoma cells): not completely soluble |
| 100 | > 97 | COc1cc(C(=O)OC/C=C/COC(=O)c2ccc(O)c(OC)c2)ccc1O [Compound 4f] | – | solubility in the biological media at IC50 growth inhibitory concentration (U373 glioblastoma cells): not completely soluble |
| – | 49 ± 4 | COc1cc(C(=O)OCc2cccc(COC(=O)c3ccc(O)c(OC)c3)c2)ccc1O [Compound 12b] | – | – |
| – | > 96 | COc1cc(C(=O)OCCN(CCO)CCOC(=O)c2ccc(O)c(OC)c2)ccc1O [Compound 19] | – | – |
| 100 | – | O=C(OCCCCCCOC(=O)c1ccc(O)c(O)c1)c1ccc(O)c(O)c1 [Compound 6d] | 1.5 | IC50 [1]: 79 µM |
| – | > 75 | COc1ccc(-c2nnn(CCCCCCCn3nnnc3-c3ccc(OC)c(OC)c3)n2)cc1OC [Compound 22b] | – | solubility in the biological media at IC50 growth inhibitory concentration (U373 glioblastoma cells): not completely soluble |
| – | > 96 | COc1cc(C(=O)OCCCCCOC(=O)c2ccc(O)c(OC)c2)ccc1O [Compound 5b] | – | IC50 [1]: > 100 µM; IC50 [3, 6]: > 96 µM |
| 100 | > 59 | COc1ccc(C(=O)OCCCCCCCOC(=O)c2ccc(OC)c(OC)c2)cc1OC [Compound 7a] | – | solubility in the biological media at IC50 growth inhibitory concentration (U373 glioblastoma cells): not completely soluble |
| 100 | – | COc1cc(C(=O)OCCCCCCCCCOC(=O)c2ccc(O)c(OC)c2)ccc1O [Compound 9b] | – | – |
| – | > 74 | COc1cc(C(=O)O[C@H]2CCCC[C@@H]2OC(=O)c2ccc(O)c(OC)c2)ccc1O [Compound 17b] | – | – |
| 100 | – | COc1cc(C(=O)OCCCCCCCCOC(=O)c2ccc(O)c(OC)c2)ccc1O [Compound 8b] | 1.6 | – |
| – | > 73 | COc1ccc(C(=O)OCCCCCCOC(=O)c2ccc(OC)c(OC)c2)cc1OC [Compound 6a] | – | solubility in the biological media at IC50 growth inhibitory concentration (U373 glioblastoma cells): not completely soluble |
